Measurements from ChEMBL document CHEMBL1131467, “Identification and initial structure-activity relationships of a novel class of nonpeptide inhibitors of blood coagulation factor Xa” (J Med Chem, 1998).
pIC50: −log10 of the molar value.

What was measured:
[1] = molecular target: Coagulation factor X (Homo sapiens, UniProt P00742); experiment: Inhibitory activity against human Coagulation factor X
Summary of the method: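 Human factor Xa at 1 nM final, in 0.05 M Tris, 0.15 M NaCl, 0.1% PEG-8000, pH 7.5, room temperature. Compound preincubated with enzyme 30 min, then Spectrozyme FXa added (200 μM final). Run in triplicate. IC50 taken from initial velocities; Ki by Cheng-Prusoff, assuming competitive inhibition.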

[2] = molecular target: Prothrombin (Homo sapiens, UniProt P00734); experiment: Inhibitory activity against human Thrombin
Summary of the method: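 Human thrombin at 1 nM final, in Tris 0.05 M, NaCl 0.15 M, 0.1% PEG-8000, pH 7.5, room temperature. Enzyme and compound preincubated 30 min; reaction started with Pefachrome TH (50 μM final). Absorbance at 405 nm followed for 5 min. IC50 is the level that halves control initial velocity; apparent Ki by Cheng-Prusoff, assuming competitive inhibition.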

[3] = molecular target: Cationic trypsin (Bos taurus); experiment: Inhibitory activity against bovine trypsin

Sequence of Coagulation factor X (P00742 41-179 limits assumed): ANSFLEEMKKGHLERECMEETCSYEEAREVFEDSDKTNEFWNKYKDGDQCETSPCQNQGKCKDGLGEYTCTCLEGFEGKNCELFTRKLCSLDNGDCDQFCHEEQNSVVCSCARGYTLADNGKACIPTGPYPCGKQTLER
Sequence of Coagulation factor X (P00742 235-488 limits assumed): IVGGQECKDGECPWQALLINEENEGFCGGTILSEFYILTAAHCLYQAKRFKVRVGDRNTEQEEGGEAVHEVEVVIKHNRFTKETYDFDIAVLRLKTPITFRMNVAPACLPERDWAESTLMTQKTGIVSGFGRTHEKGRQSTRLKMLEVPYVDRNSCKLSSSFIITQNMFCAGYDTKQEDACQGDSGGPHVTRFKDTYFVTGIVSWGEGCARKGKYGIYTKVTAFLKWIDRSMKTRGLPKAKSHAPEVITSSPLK

SMILES	pIC50 [1]	pIC50 [2]	IC50 [3] [nM]
COC(=O)[C@@H](Cc1cccc(C(=N)N)c1)[C@@H](/C=C/c1ccccc1)NC(=O)c1ccccc1	5.70		
COC(=O)C(Cc1cccc(C(=N)N)c1)C(/C=C/c1ccccc1)NC(=O)c1ccc(-c2ccc(OC)cc2OC)cc1 (stereo unspecified)	7.05	5.46	2900
COC(=O)C(Cc1cccc(C(=N)N)c1)C(/C=C/c1ccccc1)NC(=O)c1ccc(-c2ccc(OC)cc2)cc1 (stereo unspecified)	7.10	5.57	2900
CN(C)C(=O)C(Cc1cccc(C(=N)N)c1)C(/C=C/c1ccccc1)NC(=O)c1ccc(-c2ccccc2)cc1 (stereo unspecified)	5.36		
COC(=O)C(Cc1cccc(C(=N)N)c1)C(/C=C/c1ccccc1)NC(=O)c1cccc2ccccc12 (stereo unspecified)	6.10		
COCC(Cc1cccc(C(=N)N)c1)C(/C=C/c1ccccc1)NC(=O)c1ccc(-c2ccccc2)cc1 (stereo unspecified)	6.27	5.06	10000
CCOc1ccccc1-c1ccc(C(=O)NC(/C=C/c2ccccc2)C(Cc2cccc(C(=N)N)c2)C(=O)OC)cc1 (stereo unspecified)	7.22	5.42	1800
CCc1cccc(-c2ccc(C(=O)NC(/C=C/c3ccccc3)C(Cc3cccc(C(=N)N)c3)C(=O)OC)cc2)c1 (stereo unspecified)	6.41	5.77	2600
COC(=O)C(Cc1cccc(C(=N)N)c1)C(/C=C/c1ccccc1)NC(=O)c1ccccc1 (stereo unspecified)	6.15		
COC(=O)C(Cc1cccc(C(=N)N)c1)C(/C=C/c1ccccc1)NC(=O)c1ccc(Cc2ccccc2)cc1 (stereo unspecified)	6.34		
COC(=O)C(Cc1cccc(C(=N)N)c1)C(/C=C/c1ccccc1)NC(=O)c1ccc(-c2cccc(OC)c2)cc1 (stereo unspecified)	6.96	5.62	2200
COC(=O)C(Cc1cccc(C(=N)N)c1)C(/C=C/c1ccccc1)NC(=O)c1ccc(-c2ccc(C)cc2)cc1 (stereo unspecified)	6.62	5.32	2800
COC(=O)C(Cc1cccc(C(=N)N)c1)C(/C=C/c1ccccc1)NC(=O)c1ccc(-c2ccccc2)cc1 (stereo unspecified)	6.96	4.74	
CCc1ccccc1-c1ccc(C(=O)NC(/C=C/c2ccccc2)C(Cc2cccc(C(=N)N)c2)C(=O)OC)cc1 (stereo unspecified)	6.42	5.28	
COC(=O)C(Cc1cccc(C(=N)N)c1)C(/C=C/c1ccccc1)NC(=O)c1ccc(Oc2ccccc2)cc1 (stereo unspecified)	5.91		
COC(=O)C(Cc1cccc(C(=N)N)c1)C(/C=C/c1ccccc1)NC(=O)c1ccc(-c2ccccc2OC)cc1 (stereo unspecified)	7.30	5.48	1800
N=C(N)c1cccc(CCC(/C=C/c2ccccc2)NC(=O)c2ccc(-c3ccccc3)cc2)c1 (stereo unspecified)	6.02	4.51	
COC(=O)C(Cc1cccc(C(=N)N)c1)C(/C=C/c1ccccc1)NC(=O)c1ccc2ccccc2c1 (stereo unspecified)	6.80		
COC(=O)C(Cc1cccc(C(=N)N)c1)C(/C=C/c1ccccc1)NC(=O)C1CCC(C2CCCCC2)CC1 (stereo unspecified)	5.95		
COC(=O)C(Cc1cccc(C(=N)N)c1)C(/C=C/c1ccccc1)NS(=O)(=O)c1ccc(-c2ccccc2)cc1 (stereo unspecified)	5.71		
COC(=O)C(Cc1cccc(C(=N)N)c1)C(/C=C/c1ccccc1)NC(=O)c1ccc(-c2cccc(C)c2)cc1 (stereo unspecified)	6.92	5.14	
N=C(N)c1cccc(CC(CO)C(/C=C/c2ccccc2)NC(=O)c2ccc(-c3ccccc3)cc2)c1 (stereo unspecified)	6.19		

The remaining compounds from weak to strong by pIC50 [1], led by results:

pIC50 [1]	pIC50 [2]	IC50 [3] [nM]	SMILES
5.57	5.11		N=C(N)c1cccc(CC(C(=O)O)C(/C=C/c2ccccc2)NC(=O)c2ccc(-c3ccccc3)cc2)c1 (stereo unspecified)
5.92			COC(=O)C(Cc1cccc(C(=N)N)c1)C(/C=C/c1ccccc1)NC(=O)c1ccccc1C (stereo unspecified)
5.96			COC(=O)C(Cc1cccc(C(=N)N)c1)C(/C=C/c1ccccc1)NC(=O)c1cccc(C)c1 (stereo unspecified)
6.05			CCc1ccc(-c2ccc(C(=O)NC(/C=C/c3ccccc3)C(Cc3cccc(C(=N)N)c3)C(=O)OC)cc2)cc1 (stereo unspecified)
6.15			COC(=O)[C@H](Cc1cccc(C(=N)N)c1)[C@@H](/C=C/c1ccccc1)NC(=O)c1ccccc1
6.22			COC(=O)C(Cc1cccc(C(=N)N)c1)C(/C=C/c1ccccc1)NC(=O)c1ccc(C)cc1 (stereo unspecified)
6.24			COC(=O)C(Cc1cccc(C(=N)N)c1)C(/C=C/c1ccccc1)NC(=O)c1ccc(C2CCCCC2)cc1 (stereo unspecified)
6.44	5.42		CC(=O)OCC(Cc1cccc(C(=N)N)c1)C(/C=C/c1ccccc1)NC(=O)c1ccc(-c2ccccc2)cc1 (stereo unspecified)
6.44	5.70	2800	CCOc1ccc(-c2ccc(C(=O)NC(/C=C/c3ccccc3)C(Cc3cccc(C(=N)N)c3)C(=O)OC)cc2)cc1 (stereo unspecified)
6.51			COC(=O)C(Cc1cccc(C(=N)N)c1)C(CCc1ccccc1)NC(=O)c1ccc(-c2ccccc2)cc1 (stereo in doubt; 8b)
6.74	5.37	3600	CCOc1cccc(-c2ccc(C(=O)NC(/C=C/c3ccccc3)C(Cc3cccc(C(=N)N)c3)C(=O)OC)cc2)c1 (stereo unspecified)
7.05	5.05	3100	COC(=O)C(Cc1cccc(C(=N)N)c1)C(/C=C/c1ccccc1)NC(=O)c1ccc(-c2ccccc2C)cc1 (stereo unspecified)
7.22			COC(=O)[C@H](Cc1cccc(C(=N)N)c1)[C@@H](CCc1ccccc1)NC(=O)c1ccc(-c2ccccc2)cc1
7.22			COC(=O)C(Cc1cccc(C(=N)N)c1)C(CCc1ccccc1)NC(=O)c1ccc(-c2ccccc2)cc1 (stereo in doubt; 8a)
7.52	5.33		COC(=O)C(Cc1cccc(C(=N)N)c1)C(/C=C/c1ccccc1)NC(=O)c1ccc(-c2ccc(OC)c(OC)c2)cc1 (stereo unspecified)
